# Assay outcomes: PubChem BioAssay, several laboratories
# Calb FLC: C. albicans growth modulation with fluconazole. C. albicans CaCi-2 (fluconazole-resistant clinical isolate) + fluconazole, Alamar Blue growth, 48 h. growth inhibition, % (no concentration beside the values). 300,000 compounds, 0.57% hits. AID 1979;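 active = growth inhibition above about 58% in most replicates, limit read from the data, passing the limit was not always enough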;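 also: all wells also contain fluconazole at 8 µg/ml as a sub-toxic cotreatment; 0% = median of DMSO wells and 100% = median of geldanamycin control wells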
# HIF act: HIF pathway transcriptional activation; U2OS HRE-luciferase reporter, luminescence; normalized: DMSO 0%, desferrioxamine 100%; activation, % at 7.5 µM (by protocol); 300,000 compounds, 0.32% hits; AID 1910;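 active = mean activation of at least 10% of the iron chelator positive control signal, with at least half of replicates also reaching 10%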
# procasp7 counter: counter-screen: procaspase-7 (human) activation; recombinant procaspase-7, Ac-DEVD-pNA absorbance 405 nm; D23A/D198A/D206A triple mutant, cannot self-cleave; scale: DMSO 0, 5 µM enzyme 100; activation, % at 8.5 µM; P55210; 330,000 compounds, 0.093% hits;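 active = percent activation above the screen-wide mean plus 3 SD, cut at about 25% in these data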
# Target sequence (P55210 whole entry D23A/D198A/D206A): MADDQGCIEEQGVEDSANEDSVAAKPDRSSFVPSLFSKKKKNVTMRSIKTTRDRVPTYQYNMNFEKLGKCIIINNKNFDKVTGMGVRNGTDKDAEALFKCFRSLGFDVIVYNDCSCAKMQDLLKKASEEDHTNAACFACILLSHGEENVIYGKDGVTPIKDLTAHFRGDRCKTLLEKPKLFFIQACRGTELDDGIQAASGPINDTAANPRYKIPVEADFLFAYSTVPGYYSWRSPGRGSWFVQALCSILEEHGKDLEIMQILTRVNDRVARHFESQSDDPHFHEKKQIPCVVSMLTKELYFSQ
#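 Assay system: Uncleavable procaspase-7 mutant enzyme | Input: 2 µM procaspase-7 mutant as dispensed | Timing: 1 h compound preincubation, 2 h substrate cleavage, 25 °C | Repeats: One well per compound | Control set: DMSO wells as 0%, DMSO with 5 µM added PC-7 as 100% | Technique: Epi-absorbance of released pNA at 405 nm, two timepoints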
# proCasp3 act: activators of human procaspase-3 | P42574 | recombinant procaspase-3 D3A, Ac-DEVD-pNA absorbance 405 nm | activation, % at 8.5 µM | 330,000 compounds, 0.11% hits | AID 463141;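 active = activation above the mean of all tested compounds plus 3 SD, cut at about 21% in these data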;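 also: 0% = DMSO alone and 100% = DMSO wells spiked with extra 5 µM PC-3 D3A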
# Target sequence (P42574 whole entry D9A/D28A/D175A): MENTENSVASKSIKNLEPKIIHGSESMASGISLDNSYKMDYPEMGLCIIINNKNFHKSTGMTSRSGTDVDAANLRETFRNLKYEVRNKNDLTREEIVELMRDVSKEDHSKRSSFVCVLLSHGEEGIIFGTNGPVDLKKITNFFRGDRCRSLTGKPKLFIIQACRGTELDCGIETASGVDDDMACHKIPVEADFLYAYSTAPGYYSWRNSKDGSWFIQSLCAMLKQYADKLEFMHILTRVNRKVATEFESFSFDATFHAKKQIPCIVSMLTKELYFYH
#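 Evaluation: percent activation relative to control range; Material: Procaspase-3 D3A mutant, all three cleavage aspartates alanine; Compound: single dose, 8.5 µM nominal compound, 0.8% DMSO; Replication: one well per compound; Signal: absorbance at 405 nm, 0 and 120 min; Schedule: 1 h preincubation plus 2 h reaction at 25 °C.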
# Neddyl block: blocks human cullin neddylation | 360,000 compounds, 0.58% hits | TR-FRET cullin neddylation, biochemical | inhibition, % at 25 µM | P61081+Q13564 | AID 651699; in the data active = inhibition above about 36%
# GAA850 FXN act: activators of GAA850 frataxin (FXN) promoter; HEK293 lucGAA850 FXN promoter luciferase reporter, 24 h; percent of 10 µM SAHA response; 360,000 compounds, 0.56% hits; activation, % at 6 µM;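 active = activation above the average of all compounds screened plus 3 SD, cutoff fixed separately per campaign, cut at about 7.5% in these data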;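 also: 0% = DMSO wells and 100% = 10 µM SAHA wells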
# Active calls of the source: *; u = inconclusive; x = no result shown. Shown are actives, neighbours in structure and some others; about 1.9% of the full set was active somewhere.
SMILES,Calb FLC,HIF act,procasp7 counter,proCasp3 act,Neddyl block,GAA850 FXN act
NC(=O)N/N=C/c1ccccc1OC(=O)c1cc2ccccc2oc1=O,9.9,1.8,3.7,3.4,1.0,5.2
CSc1ncc(C(=O)O)c(C)n1,-1.9,0.5,-1.1,8.8,-9.5,-0.7
Nc1c2c(nc3ccn(Cc4ccccc4)c(=O)c13)CCC2,u,0.4,9.9,-9.0,38.8*,-1.3
CC(=NNC(=O)C(C)SC(C)C(=O)NN=C(C)c1cccnc1)c1cccnc1 (stereo not drawn),x,x,x,x,-6.2,0.7
CCOc1cc(/C=N/N=C(N)N)ccc1OCc1ccc(Cl)cc1,104.7*,-6.2,-2.8,-7.0,0.6,-6.3
Cc1c(C(=O)O)sc2nc(/C=C/c3cccc(F)c3)[nH]c(=O)c12,11.8,-11.1,-11.9,1.9,39.8*,0.2
NCC(c1ccc(Cl)cc1Cl)c1c[nH]c2ccccc12 (stereo not drawn),80.2*,0.4,-0.5,4.2,3.2,-1.2
CCc1nc2ccc(C(=O)N(C)Cc3ccco3)cn2c1N(CC)Cc1cccc(Br)c1,x,x,x,x,6.4,-1.8
O=c1c2ccc(Cl)cc2nc(-c2ccc([N+](=O)[O-])cc2)n1O,86.9*,-0.2,0.5,5.3,-23.0,-2.0
O=C(Nc1cccc(Cl)c1)Nc1csc([N+](=O)[O-])c1,-1.5,1.9,3.9,-5.3,-22.8,-3.6
COc1cccc(CN2CCC(N(CCc3ccccc3)Cc3ccccc3)CC2)c1OC,-19.4,581.5*,6.7,1.4,7.6,-2.9
CC(NC(=O)COC(=O)CN1C(=O)NC2(CCCC2)C1=O)c1ccc(F)cc1 (stereo not drawn),x,x,x,x,6.7,0.2
CN1CCc2c(sc3c2C(=O)NC(c2ccccn2)N3)C1 (stereo not drawn),-19.2,0.1,-5.0,-1.6,47.8*,-2.8
CNc1nc(-c2ccccn2)nnc1-c1ccccc1,-22.3,14.0*,0.1,4.3,-6.8,-0.3
CCCn1c(=NC(=O)c2ccco2)c(C(=O)OCC)cc2c(=O)n3ccccc3nc21,-7.0,0.4,-23.5,-12.4,x,5.0
CCN(CC)C(=O)c1cc2c(=O)n3cccc(C)c3nc2s1,6.3,1.1,6.3,4.3,x,2.4
c1ccc(-c2nnc(-c3ccccn3)nc2NC2CCCCC2)cc1,16.4,472.3*,7.0,3.2,-9.0,-12.5
O=C(CN1C(=O)CCC1=O)NNc1ccc2ccccc2c1,100.4*,x,5.1,-2.9,3.2,2.2
CCOC(=O)CCCCCC(=O)Nc1ccc2c(c1)C(=O)N([C@H](C)CO)C[C@H](C)[C@@H](CN(C)S(C)(=O)=O)OCCCC[C@@H](C)O2,x,x,x,x,-3.9,-0.7
COc1ccc(OC)c(/C=C/C(=O)Nc2ccc(OC)nc2)c1,112.8*,0.3,0.5,-8.4,33.3,2.5
CCOC(=O)Cc1nn(C)c(=O)c2ccccc12,5.5,-0.4,2.2,2.8,-0.6,1.0
Cc1nc(SCC(=O)c2ccc(F)c(F)c2)[nH]c(=O)c1Oc1ccc(F)cc1,4.7,0.1,-9.7,-2.2,-2.2,1.8
C/C(=N\NC(=O)c1sccc1C)c1cccnc1,24.7,4.0,x,x,1.2,3.2
Cc1ccc(S(=O)(=O)CC(C)N2CCOCC2)c(S(=O)(=O)CC(C)N2CCOCC2)c1 (stereo not drawn),103.0*,-0.3,-3.0,8.2,2.3,-0.3
CCOC(=O)Cc1csc(NC(=O)NC2(C(F)(F)F)Oc3cc(Cl)c(Cl)cc3O2)n1,2.4,1.0,-1.6,-3.4,1.1,6.9
SMILES,Calb FLC,HIF act,procasp7 counter,proCasp3 act,Neddyl block,GAA850 FXN act
COc1ccc(-c2cc(NC=O)c3ncc(-c4cccc(C(F)(F)F)c4)n3c2)cc1OC,x,x,x,x,18.7,2.7
O=C(NCc1ccccn1)c1ccco1,-7.3,-0.1,0.2,-7.5,2.8,0.8
O=c1c2ccccc2sc2ccc(C#CC3(O)CCCCC3)cc12,17.7,-3.4,-7.6,1.9,-113.9,-15.4
CCC(CC)NC(=O)COc1ccc(OC)cc1C=O,-4.7,-0.3,-1.1,-0.7,42.2*,3.0
O=C(Oc1c(Cl)cc(Cl)c2cccnc12)c1cccc([N+](=O)[O-])c1,103.6*,0.2,1.6,-0.8,-4.0,-1.1
CN(C)c1cc[n+](CC(=O)c2ccc(-c3ccccc3)cc2)cc1,112.3*,0.0,7.4,2.1,-18.4,-1.1
Cn1c(=O)c2[nH]c(SCc3cccnc3)nc2n(C)c1=S,x,x,x,x,-3.6,0.3
S=c1[nH]nc(-c2cc(-c3ccccc3)n[nH]2)n1/N=C/c1ccc(Br)s1,11.5,-0.2,-3.5,0.5,63.3*,4.6
CC(NC(=O)c1ccccc1O)c1ccccc1 (stereo not drawn),-1.1,-0.2,9.9,7.9,46.3*,1.1
COc1ccc(CN2CCNC(=O)C2CC(=O)NC2CCCC2)c(OC)c1 (stereo not drawn),-9.2,54.6*,-1.1,4.8,-6.9,-0.9
CC(C)(C)NC(=O)CN(Cc1ccc2c(c1)OCO2)C(=O)CNS(=O)(=O)c1ccc(F)cc1,-6.5,19.2*,-2.3,2.3,1.1,-0.5
CC(C)(C)c1ccc(OCCC(=O)Nc2ccc(N3CCOCC3)cc2N2CCOCC2)cc1,-5.9,-0.5,-2.9,3.9,11.8,2.6
C=CCNC(=S)N/N=C/c1ccc(-c2ccc(OC)cc2)o1,104.5*,4.1,3.8,14.4,x,1.6
COc1ccc(-c2nc(C#N)c(N3CCN(C(=O)c4ccco4)CC3)o2)cc1OC,0.0,11.1*,-3.7,-0.5,30.3,1.0
Cc1onc(-c2c(Cl)cccc2Cl)c1C(=O)N/N=C(\N)COc1ccc(Cl)cc1,93.2*,3.7,-3.4,11.6,-8.3,-3.3
Cc1ncc(C(=O)O)c(C(=O)O)c1N,8.5,-19.3,-15.8,-8.1,40.5*,-0.1
COc1cccc(OC)c1C(=O)N1CCN(C(=O)c2ccc(-c3ccccc3)cc2)CC1,-13.0,0.1,-5.5,3.1,-8.7,0.1
CC1CCCCC1NC(=O)COC(=O)c1c2c(nc3ccccc13)/C(=C\c1ccco1)CC2 (stereo not drawn),x,x,x,x,8.3,-1.3
N#Cc1c(-c2ccc(F)cc2)c(-c2ccc(F)cc2)nn(CCO)c1=O,x,x,x,x,19.7,-3.3
CCCCC(=O)NC(c1ccccc1Cl)c1ccc2cccnc2c1O (stereo not drawn),4.5,128.1*,10.1,2.4,0.4,-8.8
O=C(NC(Cc1ccccc1)C(=O)NCc1ccccn1)c1ccco1 (stereo not drawn),103.1*,-0.1,5.2,2.6,-4.6,-1.1
CN(C)C(=S)NC(=O)C(c1ccccc1)c1ccccc1,-12.6,0.0,-2.1,3.6,1.4,0.1
CCOc1ccccc1C(C(=O)NCCOC)N(CCOC)C(=O)Cn1nnc2ccccc21 (stereo not drawn),2.6,-0.1,-0.8,-7.1,7.5,-1.4
